Measured values: ChEMBL document CHEMBL4257543, “Structural optimization and antibacterial evaluation of rhodomyrtosone B analogues against MRSA strains” (Medchemcomm, 2018)
≈ marks a conversion by molar mass, not a printed value. Calls of active or inactive are those of the source.

What was measured:
Staphylococcus aureus [1] = test: Antibacterial activity against methicillin-resistant Staphylococcus aureus JCSC 4788 by micro dilution susceptibility test; assay type: functional
Procedure, shortened: (§1)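 Microbroth dilution MIC in Mueller–Hinton broth following CLSI guidelines, vancomycin as positive control; resazurin added as visible growth indicator. Assays run at least in triplicate.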

Staphylococcus aureus [2] = test: Antibacterial activity against Staphylococcus aureus ATCC 6538 by micro dilution susceptibility test; assay type: functional; procedure, shortened: as §1
Staphylococcus aureus [3] = test: Ratio of MIC for methicillin-resistant Staphylococcus aureus JCSC 4788 re-passaged at 24 hrs intervals for 20 times to MIC for methicillin-resistant Staphylococcus aureus JCSC 4788; assay type: functional
Procedure, shortened: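 Sequential passaging of MRSA JCSC 4788 in MHB with sub-inhibitory compound at 24 h intervals for at least 20 passages at 37 °C. MIC after passaging, by CLSI microbroth dilution, is divided by the initial MIC. Resistance is defined as a rise of more than 4-fold.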

Staphylococcus aureus [4] = test: Antibacterial activity against methicillin-resistant Staphylococcus aureus JCSC 4788 at sub-MIC re-passaged at 24 hrs intervals for 5 times by micro dilution susceptibility test; assay type: functional, organism-based
Procedure, shortened: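 Exponential-phase MRSA JCSC 4788 at 37 °C passaged into fresh MHB containing compound at a sub-inhibitory concentration and re-passaged at 24 h intervals up to at least 20 passages; MIC then redetermined by CLSI microbroth dilution in MHB. Resistance defined as a more than 4-fold increase over the initial MIC.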

Compound	MIC (Staphylococcus aureus [1])	MIC (Staphylococcus aureus [2])	Ratio (Staphylococcus aureus [3])	Activity (Staphylococcus aureus [4])
CCCCC(=O)c1c(O)cc(O)c2c1OC1=C(C(=O)C(C)(C)C(=O)C1(C)C)C2CC(C)C (centres undefined)	1 µg/mL (≈ 2.26 µM)	0.5 µg/mL (≈ 1.13 µM)	–	–
CC(=O)c1c(O)cc(O)c2c1OC1=C(C(=O)C(C)(C)C(=O)C1(C)C)C2CC(C)C (centres undefined)	4 µg/mL (≈ 9.99 µM)	4 µg/mL (≈ 9.99 µM)	–	–
CCCCCCCCCCCCCCCC(=O)c1c(O)cc(O)c2c1OC1=C(C(=O)C(C)(C)C(=O)C1(C)C)C2CC(C)C (centres undefined)	> 256 µg/mL	> 256 µg/mL	–	–
CC(C)CC1C2=C(Oc3c(C(=O)CCc4ccccc4)c(O)cc(O)c31)C(C)(C)C(=O)C(C)(C)C2=O (centres undefined)	2 µg/mL (≈ 4.08 µM)	2 µg/mL (≈ 4.08 µM)	–	–
CC(C)CC1C2=C(Oc3c(C(=O)C4CCCCC4)c(O)cc(O)c31)C(C)(C)C(=O)C(C)(C)C2=O (centres undefined)	4 µg/mL (≈ 8.54 µM)	2 µg/mL (≈ 4.27 µM)	–	–
CC(C)CC(=O)c1c(O)cc2c(c1O)C(CC(C)C)C1=C(O2)C(C)(C)C(=O)C(C)(C)C1=O (centres undefined)	1 µg/mL (≈ 2.26 µM)	1 µg/mL (≈ 2.26 µM)	–	–
CC(C)CC1C2=C(Oc3c(C(=O)Cc4ccccc4)c(O)cc(O)c31)C(C)(C)C(=O)C(C)(C)C2=O (centres undefined)	4 µg/mL (≈ 8.39 µM)	4 µg/mL (≈ 8.39 µM)	–	–
CC(C)CC1C2=C(Oc3c(C(=O)C4CCC4)c(O)cc(O)c31)C(C)(C)C(=O)C(C)(C)C2=O (centres undefined)	8 µg/mL (≈ 18.2 µM)	4 µg/mL (≈ 9.08 µM)	–	–
CC1COc2c(N3CCN(C)CC3)c(F)cc3c(=O)c(C(=O)O)cn1c23 (centres undefined) [OFLOXACIN]	–	–	16	inactive
CC(C)CC1C2=C(Oc3c(C(=O)C4CCCC4)c(O)cc(O)c31)C(C)(C)C(=O)C(C)(C)C2=O (centres undefined)	4 µg/mL (≈ 8.8 µM)	4 µg/mL (≈ 8.8 µM)	–	–
CCCCCCCCCC(=O)c1c(O)cc(O)c2c1OC1=C(C(=O)C(C)(C)C(=O)C1(C)C)C2CC(C)C (centres undefined)	0.5 µg/mL (≈ 0.975 µM)	0.5 µg/mL (≈ 0.975 µM)	–	–
CC(C)CC1C2=C(Oc3c(C=O)c(O)cc(O)c31)C(C)(C)C(=O)C(C)(C)C2=O (centres undefined)	128 µg/mL (≈ 331 µM)	128 µg/mL (≈ 331 µM)	–	–
